DNMT1 block: human DNMT1 methyltransferase inhibitors, primary screen, biochemical, molecular beacon, fluorescence, HinP1I cleavage, uHTS; DNA (cytosine-5)-methyltransferase 1 (Homo sapiens), P26358; inhibition (reported as % activation of signal), % at 10 µM; actives 0.83% (n = 360,000); AID 588458, 2011; in the data active = inhibition above about 50%
Scp1 inh: Scp-1 phosphatase inhibitors, primary screen, biochemical, colorimetric, uHTS | actives 0.88% (n = 340,000) | AID 493091, 2011 | inhibition, % at 20 µM | Carboxy-terminal domain RNA polymerase II polypeptide A small phosphatase 1 (Homo … | Recombinant Scp1, phosphopeptide, malachite green phosphate absorbance;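 active = inhibition above about 50% at 20 µM, limit read from the data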
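Test system: SCP-1 phosphatase catalytic domain, residues 76-261; measured by: colorimetric phosphate reagent with accelerator and stabiliser, absorbance at 630 nm; timing: enzyme reaction 45 min at room temperature, colour 5 min, stabilisation 30 min; also added: Phosphorylated 17-residue peptide substrate; compound dosing: one concentration, 20 µM, with 1.0% DMSO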
SUMO1-SIM PPI: modulators of SUMO1 protein-protein interactions, primary screen, biochemical, uHTS; Small ubiquitin-related modifier 1 (Homo sapiens), P63165; AID 602429, 2012; inhibition, % at 20 µM; SUMO1 binding to a labelled peptide, TR-FRET, 1 h; actives 0.33% (n = 360,000); in the data active = inhibition above about 37%
Target sequence (P63165 whole entry, looked up): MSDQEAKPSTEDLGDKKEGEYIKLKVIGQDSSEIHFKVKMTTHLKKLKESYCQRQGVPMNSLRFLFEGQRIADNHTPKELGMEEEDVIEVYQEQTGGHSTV
STEP block: STEP phosphatase inhibitors, primary screen, biochemical, fluorescence intensity, uHTS. inhibition, % at 20 µM. recombinant STEP, OMFP fluorogenic substrate. Tyrosine-protein phosphatase non-receptor type 5 (Homo sapiens), P54829. actives 0.25% (n = 360,000);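 active = inhibition at 20 µM, scaled per plate between control wells, above about 37%, limit read from the data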
Target sequence (P54829 whole entry, looked up): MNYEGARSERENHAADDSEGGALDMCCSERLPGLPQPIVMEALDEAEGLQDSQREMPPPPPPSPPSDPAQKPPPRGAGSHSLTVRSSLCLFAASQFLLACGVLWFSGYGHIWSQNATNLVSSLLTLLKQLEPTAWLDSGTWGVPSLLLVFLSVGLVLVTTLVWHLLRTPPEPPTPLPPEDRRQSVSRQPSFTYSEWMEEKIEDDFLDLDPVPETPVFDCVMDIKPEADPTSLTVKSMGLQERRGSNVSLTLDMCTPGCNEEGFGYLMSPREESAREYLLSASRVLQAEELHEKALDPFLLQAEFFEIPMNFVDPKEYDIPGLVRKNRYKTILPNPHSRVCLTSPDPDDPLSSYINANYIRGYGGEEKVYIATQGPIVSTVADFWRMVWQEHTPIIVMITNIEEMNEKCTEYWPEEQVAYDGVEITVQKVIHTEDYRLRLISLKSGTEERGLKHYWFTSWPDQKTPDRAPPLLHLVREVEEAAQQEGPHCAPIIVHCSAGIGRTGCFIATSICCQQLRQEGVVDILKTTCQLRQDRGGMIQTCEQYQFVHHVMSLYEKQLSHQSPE
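Assay system: isolated STEP enzyme / Timing: 20 min at room temperature, dark / Doses: 20 µM, 1% DMSO / Technique: fluorescence intensity, excitation 480 nm, emission 540 nm / Reagent: fluorogenic phosphatase substrate OMFP at 25 µM final / Measure: percent inhibition scaled to no-enzyme and uninhibited-enzyme controls, plate-pattern corrected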
LMPTP inh: LMPTP phosphatase inhibitors, primary screen, biochemical, fluorescence intensity, uHTS; Low molecular weight phosphotyrosine protein phosphatase (Homo sapiens), P24666; recombinant LMPTP-A, OMFP fluorogenic substrate; inhibition, % at 20 µM; actives 0.22% (n = 360,000); AID 651560, 2012;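 active = compounds that cut the enzyme signal by at least half of the control window in the single-dose screen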
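Assay system: LMPTP-A enzyme. Input: 0.625 nM LMPTP-A final. Probe or stimulus: 400 µM OMFP. Compound dosing: single 20 µM dose. Schedule: 50 min dark incubation at room temperature. Detection: fluorescence intensity of OMFP turnover product. Read-out: percent inhibition versus substrate-only and uninhibited controls. Benchmarks: no-enzyme low control, uninhibited high control.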
HKDC1 inh: HKDC1 hexokinase inhibitors, primary screen, biochemical, fluorescence, uHTS; AID 493160, 2011; inhibition, % at 20 µM; actives 0.16% (n = 340,000); recombinant HKDC1, G6PDH/diaphorase resazurin coupled fluorescence;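 active = inhibition above about 35% when tested at 20 µM, limit read from the data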
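Assay system – recombinant HKDC1 (HK5) hexokinase enzyme, produced in-house · Input – HKDC1 at 5 µg/mL · Reagent – glucose plus 1 mM ATP as hexokinase substrates · Timing – 90 min reaction incubation at room temperature, dark · Measured by – G6PDH/diaphorase-coupled fluorescence, 1 mM NADP, 100 µM resazurin, 525/613 nm · Benchmarks – DMSO-enzyme wells negative, buffer-substituted wells positive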
Hits are given with their value; i = inactive; nt = no result shown. An excerpt weighted towards active compounds, which were near 1.8% of everything screened.

SMILES	DNMT1 block	Scp1 inh	SUMO1-SIM PPI	STEP block	LMPTP inh	HKDC1 inh
CN(C)CCNC(=O)c1cccc2nc3cccc(F)c3nc12	55	i	i	i	i	i
O=C(Nc1ccc2nc(-c3ccco3)c(-c3ccco3)nc2c1)N1CCCCCC1	nt	88	nt	nt	nt	45
CNC(=O)C(C)Sc1ccc(S(=O)(=O)N2CCOCC2)cn1 (centres undefined)	i	i	i	i	i	i
OC(c1ccc(F)c(F)c1)c1nc(-c2cccc3cccnc23)cs1 (centres undefined)	i	nt	i	i	i	nt
COc1ccc2c(C)cc(SCC(=O)Nc3nsc(-c4ccc(C)cc4)n3)nc2c1	i	i	i	i	i	i
Cc1nc2ccc(C(=O)N/N=C/c3ccccc3O)cc2[nH]1	i	i	i	i	i	i
CCCN(CCC)C(=O)c1cc([N+](=O)[O-])cc2c1-c1ccc([N+](=O)[O-])cc1C2=C(C#N)C#N	nt	i	nt	nt	nt	41
C=CCn1c(N)c(C(=O)NCC2CCCO2)c2nc3ccccc3nc21 (centres undefined)	i	i	44	i	i	i
Cc1ccc(-n2sc3ccccc3c2=O)cc1S(=O)(=O)N1CCCCC1	i	97	i	i	i	i
O=C(NC1CCCC1)c1ccc2nc(-c3ccco3)c(-c3ccco3)nc2c1	113	79	i	i	56	i
CCOC(=O)C1=C(C)N=c2sc(=Cc3ccc(OCC(=O)O)cc3)c(=O)n2C1c1ccc(SC)cc1 (centres undefined)	89	nt	107	94	65	nt
O=C(O)c1cccc(-n2sc3ccccc3c2=O)c1	i	88	i	i	i	i
O=C(N/N=C/c1ccc(-c2ccc(Cl)c(C(=O)O)c2)o1)c1cc2c(ccc3ccccc32)o1	i	89	i	i	i	i
Cc1cccc2c(=O)n(C(=O)c3ccccc3)c(N)nc12	i	nt	i	i	i	nt
Cc1cc(-c2cc(NC=O)c3ncc(-c4cccc(C(=O)NCCN(C)C)c4)n3c2)cc(C)c1O	i	nt	48	i	i	nt
CC[N+](CC)(CC)CCOc1cccc(OCC[N+](CC)(CC)CC)c1OCC[N+](CC)(CC)CC	i	96	i	i	i	i
CCC/C(C#Cc1ccc(N(C)C)cc1)=C1/c2ccccc2C(=O)N1c1ccccc1	i	57	i	i	i	i
COc1c(N2CCN(C(=S)NCc3ccccc3)C(C)C2)c(F)cc2c(=O)c(C(=O)O)cn(C3CC3)c12 (centres undefined)	i	i	i	i	53	i
CCCCCCn1c(=O)n2n(c1=O)C[C@]1(OC(=O)NCc3ccco3)CN(S(=O)(=O)c3ccc(C)cc3)C[C@]1(O)C2	i	nt	i	i	i	nt
O=C(NCCN1CCN(c2cccc(Cl)c2)CC1)c1ccc(CSc2nc3ccncc3[nH]2)cc1	i	i	i	i	83	i
O=C(Nc1cccc(S(=O)(=O)N2CCCCC2)c1)c1cc(=O)[nH]c2ccccc12	i	i	i	i	i	i
COc1ccc2nc3cc(Cl)ccc3c(Nc3ccc(O)c(CN4CCN(C)CC4)c3)c2c1	68	i	i	i	i	i
CC1(C)C(/C=C/C=C/C=C/C=C2\N(CCCCS(=O)(=O)O)c3ccc4ccccc4c3C2(C)C)=[N+](CCCCS(=O)(=O)[O-])c2ccc3ccccc3c21	88	i	110	i	i	i
O=C1COc2ccccc2C(c2nc3ccccc3[nH]2)N1Cc1ccccc1 (centres undefined)	nt	nt	i	nt	i	nt
CN1CCN(S(=O)(=O)c2cccc(C(=O)N(C)CC(=O)Nc3ccc(Cl)c(Cl)c3)c2)CC1	i	i	i	i	i	i
SMILES	DNMT1 block	Scp1 inh	SUMO1-SIM PPI	STEP block	LMPTP inh	HKDC1 inh
C#CCOCCOCCOCCNc1nc(N2CCN(C(=O)CCCCCCCCCCNC(=O)[C@H]([C@@H](C)CC)n3cc(CCCCN=C(N)N)nn3)CC2)nc(N2CCN(C(=O)CCCCCCCCCCNC(=O)[C@H](CO)n3cc(CCCCCN)nn3)CC2)n1	i	i	47	i	i	i
O=C1NC[C@H](CCCCN2C[C@H](Cc3ccc(O)cc3)N(CCc3ccccc3)C(=O)C2=O)N(CCc2ccc(O)cc2)C1=O	nt	nt	i	nt	i	nt
O=C(NCCCN1CCCC1=O)C1CCN(S(=O)(=O)c2ccc(Cl)cc2)CC1	i	i	38	i	i	i
O=C(NCCc1ccccc1)c1ccc2nc(-c3ccco3)c(-c3ccco3)nc2c1	105	77	i	i	59	i
CCCc1cc(=O)oc2cc(OCC(=O)NCCCn3ccnc3)c(Cl)cc12	i	i	i	i	i	i
Cc1nc2ccc(C(=O)N/N=C/c3cc([N+](=O)[O-])ccc3O)cc2[nH]1	i	i	i	49	i	i
CC(=O)c1ccc(NC(=O)c2ccc(-n3cnnn3)cc2)cc1	i	i	i	i	i	i
CCN(CC)S(=O)(=O)c1ccc(OC)c(NC(=O)c2cc(=O)[nH]c3ccccc23)c1	i	i	i	i	i	i
CCc1ccc(NC(=O)C(C)OC(=O)Cn2[nH]c(=O)c3ccccc3c2=O)cc1 (centres undefined)	i	nt	i	i	i	nt
Cc1ccc(S(=O)(=O)Nc2ccc3c(c2)CC(=O)N([C@H](C)CO)C[C@@H](C)[C@H](CN(C)S(=O)(=O)c2ccccc2)O3)cc1	i	i	i	i	i	i
Cc1cc(/C=N/NC(=O)C(O)(c2ccccc2)c2ccccc2)c(C)n1-c1cccc(C(=O)O)c1	54	i	i	i	i	i
CCCNC(=O)C[C@@H]1C[C@@H]2c3cc(NS(=O)(=O)c4ccc(OC)cc4)ccc3O[C@@H]2[C@@H](CO)O1	i	nt	i	i	i	nt
O=C1c2cccc3c(O)ccc(c23)C(=O)N1Cc1ccccc1	68	i	i	i	i	i
O=C(c1ccc2c(c1)C(=O)N(CCCO)C2=O)c1ccc2c(c1)C(=O)N(CCCO)C2=O	i	i	i	i	i	i
CN(C)CCNC(=O)c1cccc(-c2cnc3c(NC=O)cc(-c4ccccc4F)cn23)c1	i	nt	i	i	i	nt
CCOc1ccc(NC(=O)CN(C)C(=O)CCNC(=O)c2ccco2)cc1OCC	i	i	i	i	i	i
N=C(N)c1ccc(N=Nc2c(O)ccc3c2[nH]c2ccccc23)cc1	51	i	129	i	i	i
CCc1ccc(/C=C2/SC(=S)N(CCCC(=O)Nc3ccccc3C(=O)O)C2=O)cc1	i	i	i	i	i	i
CCCNC(=O)C1(C)CCN(C(=O)c2ccc(F)c(Cl)c2)C1 (centres undefined)	i	nt	i	i	i	nt
O=C1C(=O)c2cccnc2-c2ncccc21	112	nt	i	i	56	nt
